This note sets out measurements from ChEMBL document CHEMBL4825680, “Structure-based discovery of potent and selective small-molecule inhibitors targeting signal transducer and activator of transcription 3 (STAT3)” (Eur J Med Chem, 2021).

Calls of active or inactive are those of the source. The calls are words filed in the database; no cut-off is given here.

Data set [1] relates to MDA-MB-231. Briefly: Antiproliferative activity against human MDA-MB-231 cells. The data set is classed as functional, cell-based.
The target of data set [2] is T1, Signal transducer and activator of transcription 3 (Homo sapiens, UniProt P40763). Briefly: Inhibition of STAT3 phosphorylation at Ser727 residue in human MDA-MB-231-4175 cells at 3 uM after 3 hrs by Western blotting analysis. The data set is classed as cell-based. The following applies: MDA231-LM2-4175.
T1 sequence (P40763 whole entry): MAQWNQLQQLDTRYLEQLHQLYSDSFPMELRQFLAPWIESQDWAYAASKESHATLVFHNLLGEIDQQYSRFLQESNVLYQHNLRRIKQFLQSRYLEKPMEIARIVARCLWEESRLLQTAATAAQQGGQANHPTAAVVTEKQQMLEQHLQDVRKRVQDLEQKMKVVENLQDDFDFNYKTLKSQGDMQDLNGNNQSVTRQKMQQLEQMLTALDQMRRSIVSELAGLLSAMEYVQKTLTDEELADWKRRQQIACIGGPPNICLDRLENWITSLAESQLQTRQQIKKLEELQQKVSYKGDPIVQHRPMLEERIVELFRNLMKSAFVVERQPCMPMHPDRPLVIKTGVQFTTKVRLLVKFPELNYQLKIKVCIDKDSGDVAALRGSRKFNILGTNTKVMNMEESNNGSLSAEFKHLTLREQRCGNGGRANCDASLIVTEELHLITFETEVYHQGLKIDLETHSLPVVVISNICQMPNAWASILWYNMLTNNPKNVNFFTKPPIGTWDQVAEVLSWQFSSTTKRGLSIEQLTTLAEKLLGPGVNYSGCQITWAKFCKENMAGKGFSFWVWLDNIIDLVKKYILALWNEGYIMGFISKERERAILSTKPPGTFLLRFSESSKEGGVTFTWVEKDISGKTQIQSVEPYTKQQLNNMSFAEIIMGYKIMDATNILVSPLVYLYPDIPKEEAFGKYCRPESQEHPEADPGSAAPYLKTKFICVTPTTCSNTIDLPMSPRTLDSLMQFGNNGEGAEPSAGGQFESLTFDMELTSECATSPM
Data set [3] deals with T2, Signal transducer and activator of transcription 1-alpha/beta (Homo sapiens) (UniProt P42224).
T2 sequence (whole entry): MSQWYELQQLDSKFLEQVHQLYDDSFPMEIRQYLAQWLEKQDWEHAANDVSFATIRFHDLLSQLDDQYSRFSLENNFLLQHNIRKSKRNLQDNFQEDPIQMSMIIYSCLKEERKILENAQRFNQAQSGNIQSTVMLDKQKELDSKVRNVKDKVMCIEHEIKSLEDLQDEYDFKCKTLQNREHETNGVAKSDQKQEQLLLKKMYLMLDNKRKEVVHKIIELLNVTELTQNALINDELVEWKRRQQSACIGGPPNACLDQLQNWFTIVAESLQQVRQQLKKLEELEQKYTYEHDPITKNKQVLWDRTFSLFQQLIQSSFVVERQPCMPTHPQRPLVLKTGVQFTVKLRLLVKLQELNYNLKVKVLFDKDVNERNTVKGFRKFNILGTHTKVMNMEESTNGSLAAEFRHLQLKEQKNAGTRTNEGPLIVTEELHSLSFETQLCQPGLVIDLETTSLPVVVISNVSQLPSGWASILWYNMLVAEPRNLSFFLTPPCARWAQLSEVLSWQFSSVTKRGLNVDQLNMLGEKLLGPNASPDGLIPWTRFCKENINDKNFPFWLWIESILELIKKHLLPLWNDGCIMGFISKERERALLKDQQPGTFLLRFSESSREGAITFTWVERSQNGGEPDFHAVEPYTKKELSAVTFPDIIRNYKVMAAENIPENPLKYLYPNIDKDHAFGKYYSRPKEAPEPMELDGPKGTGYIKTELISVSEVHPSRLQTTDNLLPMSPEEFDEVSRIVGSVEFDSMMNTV
Briefly: Inhibition of STAT1 phosphorylation at Y701 residue in human HCC70 cells at 0.3 to 3 uM after 3 hrs by Western blotting analysis. The data set is classed as cell-based. The following applies: dose 0.3-3 µM.

Data set [4] concerns HCC70. Briefly: Effect on total STAT1 level in human HCC70 cells at 0.3 to 3 uM after 3 hrs by Western blotting analysis. The data set is classed as functional, cell-based. Conditions: dose 0.3-3 µM. In outline:
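Breast cancer cells were treated with vehicle (0.1% DMSO) or compound, then lysed in RIPA with PMSF and phosphatase inhibitors. 20–50 μg protein was run on 8 or 12% SDS-PAGE, blotted to PVDF, blocked in 5% BSA, probed with primary antibodies overnight at 4 °C, then HRP secondaries, with ECL detection.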

Data set [5] concerns the target T1, Signal transducer and activator of transcription 3. Briefly: Inhibition of Flag-tagged STAT3 dimerization (unknown origin) expressed in HEK293T cells after 24 hrs by confocal microscopic analysis. The class given is cell-based. The following applies: dose 1-3 µM. In outline:
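HEK-293T cells transfected with HA-STAT3 and Flag-STAT3. After 24 h, treated with vehicle (0.1% DMSO) or compound for 24 h, with IL-6 100 ng/mL added for 30 min. Fixed in paraformaldehyde, permeabilised with Triton X-100, stained with anti-HA and anti-Flag plus Alexa 488/555 secondaries and DAPI. Confocal imaging for colocalisation.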

Data set [6] has the same target. Briefly: Inhibition of phosphorylated STAT3 nuclear translocation in human MDA-MB-231 cells after 12 hrs by immunofluorescence analysis. The data set is classed as cell-based. Conditions: dose 0.3-3 µM. In outline: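 MDA-MB-231 cells (constitutively active STAT3) treated with vehicle or compound for 12 h. Immunofluorescence staining with a p-STAT3-specific primary antibody and an Alexa Fluor secondary antibody.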

Data set [7] shares this target. Briefly: Inhibition of STAT3 in human MDA231-LM2-4175 cells assessed as downregulation of Mcl-1 expression at 0.3 to 3 uM after 24 hrs by western blot analysis. The class given is cell-based. Conditions: dose 0.3-3 µM. In outline: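 TNBC cells given vehicle (0.1% DMSO) or graded compound levels for 24 h, lysed in RIPA with PMSF and phosphatase inhibitors. BCA-quantified lysate (20–50 µg) run on SDS-PAGE, transferred to PVDF, blocked in 5% BSA. Probed overnight at 4 °C for Bcl-xL, Mcl-1 and c-Myc, with β-actin. HRP secondary, ECL detection. Three independent experiments.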

The subject of data set [8] is MDA-MB-231. Briefly: Induction of apoptosis in human MDA-MB-231 cells assessed as viable cells at 1 uM after 48 hrs by Annexin-V-FITC/propidium iodide staining based flow cytometric analysis (reference value: 93.4%). The data set is classed as functional. Conditions: read-out: Activity.
The test system of data set [9] is MDA-MB-231. Briefly: Induction of apoptosis in human MDA-MB-231 cells assessed as late apoptotic cells at 1 uM after 48 hrs by Annexin-V-FITC/propidium iodide staining based flow cytometric analysis (Rvb =3.05%). The data set is classed as functional.
Data set [10] has as its system MDA-MB-231. Briefly: Induction of apoptosis in human MDA-MB-231 cells assessed as necrotic cells at 1 uM after 48 hrs by Annexin-V-FITC/propidium iodide staining based flow cytometric analysis (Rvb =0.543%). The data set is classed as functional.
The nature of data set [11]: Induction of apoptosis in human MDA231-LM2-4175 cells assessed as viable cells at 1 uM after 48 hrs by Annexin-V-FITC/propidium iodide staining based flow cytometric analysis (reference value: 94.4%). The data set is classed as functional. Conditions: read-out: Activity.
Data set [12] is described as follows: Induction of apoptosis in human MDA231-LM2-4175 cells assessed as late apoptotic cells at 1 uM after 48 hrs by Annexin-V-FITC/propidium iodide staining based flow cytometric analysis (reference value: 2.60%). The data set is classed as functional.
Data set [13] has as its system MDA-MB-468. Briefly: Induction of apoptosis in human MDA-MB-468 cells assessed as necrotic cells at 1 uM after 48 hrs by Annexin-V-FITC/propidium iodide staining based flow cytometric analysis (reference value: 0.240%). The class given is functional.
In data set [14] the test system is MDA-MB-231. Briefly: Inhibition of cell invasion in human MDA-MB-231 cells incubated for 12 hrs by crystal violet staining based transwell assay. The class given is functional. Conditions: dose 1-3 µM. In outline:
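Cells seeded at 1.5×10^4–3×10^4 per well in the upper chamber of 8.0 µm pore Transwell inserts and treated with graded compound for 12 h. Non-invading cells removed with cotton. Invaded cells fixed in 4% paraformaldehyde, stained with crystal violet, photographed and counted. Triplicate.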

Data set [15] is described as follows: Half life in Sprague-Dawley rat at 10 mg/kg, po measured up to 24 hrs by LC-MS/MS analysis. The class given is ADME, organism-based. The following applies: in vivo. In outline:
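Male SD rats given a single oral dose of 10 mg/kg in DMSO/0.5% HPMC (5/95, v/v). Blood was drawn at 0.25, 0.5, 1, 2, 4, 8 and 24 h, and plasma was analysed by LC-MS/MS on a BEH phenyl column with a formic acid water/acetonitrile mobile phase.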

Data set [16] in a line: Toxicity in mouse xenografted with human MDA-MB-231-4175 cells assessed as morphological change in kidney at 5 to 15 mg/kg, […] once daily for 20 days by HE staining based assay. The data set is classed as organism-based. The following applies: in vivo, iv, 480 h, dose 5-15 mg/kg, time 20 day. In outline:
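Female NOD-SCID mice aged 4–5 weeks, given 2×10^6–3×10^6 MDA-MB-231-4175 cells subcutaneously in the flank. At about 100 mm³ tumour volume, randomised n=6/group: vehicle (PBS with 15% Cremophor EL), 5 or 15 mg/kg intraperitoneally daily. Killed at day 20; heart, liver, spleen, lung and kidney collected for morphological examination.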

The compound `O=C(Cc1c(-c2ccccc2)nc2ccccn12)Nc1ccc2c(c1)S(=O)(=O)C=C2` came in with an IC50 in data set [1] of 1.2 µM. The inhibition entry in [2] and in data set [7] was “Active” each time. Besides, the inhibition entry in data set [3] was “inactive”. Also, the result in data set [4] was inactive. For the same compound, the inhibition entry in data set [5], in data set [6] and in data set [14] was “Dose-Dependent Effect” throughout. The viability at 1 µM in [8] amounted to 83.5%; in data set [11] it was 88.7%. In addition, the Activity in data set [9] is on record as 7.54%; in data set [10], 1.57%; in data set [12] it was 4%; in [13], 1.54%; in [16], “Non-Toxic”. Moreover, the half-life in data set [15] was 1.46 h.
